Where two headings read alike, the source gives them in different places.
Tests used:
2C19 = conditions: 10 μM NBN; corresponding probe reaction; ref Linder et al., 2009; cited from earlier work
CYP 3A4 = CYP 3A4 (Homo sapiens, UniProt P08684); assay: Incubation of D or DA with recombinant human CYP 3A4; assay type: in vitro ADME; conditions: recombinant 3A4; substrate 6 μM
CYP 2C19 = CYP 2C19 (Homo sapiens, UniProt P33261); assay: Incubation of D or DA with recombinant human CYP 2C19; assay type: in vitro ADME; conditions: for conversion to DOH or metabolites by 2C19 in the absence of NADPH: incubated in the absence of NADPH; for average velocity of 2C19 in the first 10 minutes: recombinant 2C19, substrate 6 μM
Chain of CYP 2C19 (P33261 whole entry): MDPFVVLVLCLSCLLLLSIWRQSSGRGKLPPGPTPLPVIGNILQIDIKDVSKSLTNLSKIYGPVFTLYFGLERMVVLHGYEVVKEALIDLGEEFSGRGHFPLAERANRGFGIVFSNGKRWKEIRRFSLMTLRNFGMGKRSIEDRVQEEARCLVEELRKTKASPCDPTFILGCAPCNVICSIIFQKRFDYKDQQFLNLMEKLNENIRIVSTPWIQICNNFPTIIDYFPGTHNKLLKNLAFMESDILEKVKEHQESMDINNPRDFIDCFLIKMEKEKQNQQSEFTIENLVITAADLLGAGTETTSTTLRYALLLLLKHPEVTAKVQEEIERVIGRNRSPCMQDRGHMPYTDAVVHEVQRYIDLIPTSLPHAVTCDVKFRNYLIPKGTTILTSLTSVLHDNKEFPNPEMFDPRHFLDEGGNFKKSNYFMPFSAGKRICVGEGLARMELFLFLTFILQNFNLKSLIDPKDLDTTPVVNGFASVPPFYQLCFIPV

[1] = assay type: in vivo; conditions: mice, ABT vs. no ABT
[2] = tested on: human liver microsome (HLM); assay: In vitro metabolism in human liver microsomes; assay type: in vitro ADME; conditions: substrate 6 μM, 60 minutes; for effect of NBN and ketoconazole together on metabolism by HLM: 10 μM NBN + 2 μM ketoconazole
Summary of the method: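 Human liver microsomes at 1 mg/mL in 50 mM potassium phosphate (pH 7.4) with 1 mM NADPH and 6 μM substrate; final methanol 0.5% (v/v). Inhibitors came from DMSO stocks (DMSO at most 0.5% v/v). NBN at 10 μM and ketoconazole at 2 μM were added with the substrate. Incubated at 37°C for 1 hour, then extracted and quantitated. Three or more independent experiments.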

[3] = ref Zhang et al., 2015, cited from earlier work
[4] = assay type: in vivo, human
[5] = rats; ref Song et al., 2011; cited from earlier work
[6] = rats, ref Li et al., 2013b, cited from earlier work
3A4 = conditions: 1 μM ketoconazole; corresponding probe reaction; ref Linder et al., 2009; cited from earlier work

Chain of CYP 3A4 (P08684 whole entry): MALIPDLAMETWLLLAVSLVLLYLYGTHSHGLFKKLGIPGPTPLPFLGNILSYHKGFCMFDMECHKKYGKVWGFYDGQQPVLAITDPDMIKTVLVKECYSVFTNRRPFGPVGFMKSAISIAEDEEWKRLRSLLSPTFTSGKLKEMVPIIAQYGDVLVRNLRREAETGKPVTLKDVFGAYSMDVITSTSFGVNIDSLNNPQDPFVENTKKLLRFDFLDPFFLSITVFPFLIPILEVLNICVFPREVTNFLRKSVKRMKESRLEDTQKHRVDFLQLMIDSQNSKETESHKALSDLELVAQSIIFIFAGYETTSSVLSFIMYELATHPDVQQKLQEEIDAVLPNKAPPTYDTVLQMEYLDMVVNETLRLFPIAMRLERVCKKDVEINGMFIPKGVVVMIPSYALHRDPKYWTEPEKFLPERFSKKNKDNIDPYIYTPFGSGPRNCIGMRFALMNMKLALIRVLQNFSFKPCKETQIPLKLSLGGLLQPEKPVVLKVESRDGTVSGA

SMILES | average velocity of 3A4 in the first 10 minutes (CYP 3A4) | conversion to DOH or metabolites by 2C19 in the absence of NADPH (CYP 2C19) | average velocity of 2C19 in the first 10 minutes (CYP 2C19) | increase of plasma level by ABT pretreatment ([1]; 1 hour after D/DA dose) | increase of prostate content by ABT pretreatment ([1]; 1 hour after D/DA dose) | increase of plasma level by ABT pretreatment ([1]; 2 hours after D/DA dose) | increase of prostate content by ABT pretreatment ([1]; 2 hours after D/DA dose) | effect of NBN and ketoconazole together on metabolism by HLM [2] | other results
CCC1(c2ccccc2)NC(=O)N(Cc2ccccc2)C1=O (single isomer, unassigned; (+)) [NBN, (+)-N-3-benzylnirvanol] | – | – | – | – | – | – | – | – | inhibition of 2C19 activity in HLM (2C19): 55%
CC(C)=CC(=O)O[C@H]1Cc2cc3ccc(=O)oc3cc2OC1(C)C [D, decursin] | 4 pmol per minute per pmol CYP | not able to convert | 60 pmol D or DA per minute per pmol CYP | 32 fold | 61 fold | 26 fold | 61 fold | additive manner | effect of 2C19 inhibitor NBN on metabolism by HLM ([2]; 10 μM NBN, 1 mg/mL HLM): retarded the disappearance of D
C/C=C(/C)C(=O)O[C@H]1Cc2cc3ccc(=O)oc3cc2OC1(C)C [DA, decursinol angelate] | 5 pmol per minute per pmol CYP | not able to convert | 60 pmol D or DA per minute per pmol CYP | 30 fold | 18 fold | 30 fold | 48 fold | additive manner | variation in the Cmax and AUC0–48h among subjects ([3]; healthy human subjects, single dose): ≤ 60 fold; effect of 2C19*17 allele on plasma AUC0–48h ([4]; human subjects by CYP SNP genotype): trend of gene-dose effect; plasma AUC0–48h compared among three racial groups (Caucasian, Hispanic, Asian) ([4]; human subjects, Kruskal-Wallis test, p<0.05): statistically different among three groups; effect of 3A4 inhibitor ketoconazole (KCZ) on metabolism by HLM ([2]; 2 μM ketoconazole, 1 mg/mL HLM): greater extent of inhibition of DA conversion to DOH and metabolite N8
CC1(C)Oc2cc3oc(=O)ccc3cc2C[C@@H]1O [DOH, decursinol] | – | – | – | 1.5–2 fold | 1.5–2 fold | 1.5–2 fold | 1.5–2 fold | – | urinary excretion of free DOH, share of D/DA ingested ([3]; human subjects): < 1%; absorption (AUC-oral dose vs. AUC-i.v.) [5]: ~ 45%; AUC of plasma DOH ([6]; equal moles by oral gavage): 65012 ng·h/mL; AUC ratio, DOH group vs. D/DA group ([6]; equal moles by oral gavage): ~ 2.4 fold; tmax of plasma DOH peak ([6]; oral gavage): ~ 0.7 h
CC(=O)N1CCN(c2ccc(OCC3COC(Cn4ccnc4)(c4ccc(Cl)cc4Cl)O3)cc2)CC1 (centres unmarked) [ketoconazole] | – | – | – | – | – | – | – | – | inhibition of 3A4 activity in HLM (3A4): 59%

Source: paper PMC4872390 (The American journal of Chinese medicine, 2015)
